MIN6 prolif-1 – induces beta-cell replication in MIN6 cells; proliferation, % at 10 µM; hit rate 0.29% among 330,000; MIN6 cells proliferation, ATPlite luminescence, 48 h; cells starved in 0.2% serum; 100% = growth in 10% serum;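 active = compounds whose signal lies at least 3.5 SD above the mean of all wells on their plate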;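 note: 0% = DMSO-treated cells in low-serum medium and 100% = 10% serum control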
XiGFP reactiv – reactivates the inactive X chromosome in mouse fibroblasts; XiGFP mouse fibroblasts, % GFP-positive cells imaging, 3 d; cells co-treated with 5-aza-dC sensitizer; scaled so ellipticine positive control = 100%; activation, % at 7.58 µM; hit rate 0.055% among 360,000;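 active = mean normalized replicate activation at least 10% and every replicate at or above 10%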;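 note: 0% = median of on-plate neutral control wells and 100% = ellipticine 6 µM median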
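material = 68-5-11 XiGFP fibroblast line | medium = DMEM plus 5-aza-dC sensitizer | schedule = 3 days compound exposure | benchmarks = positive control ellipticine, 6 µM final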
NTR1 agonist – activates human neurotensin receptor 1; NTR1-U2OS beta-arrestin-GFP spot imaging, agonist mode; activation, % at 20 µM; hit rate 0.17% among 330,000;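 active = activation at or above 40% of the spot to cytoplasm intensity ratio, with at least 20 cells analyzed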;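 note: 0% = DMSO without peptide and 100% = 100 nM NTR1 peptide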
Target sequence (P30989 whole entry, looked up): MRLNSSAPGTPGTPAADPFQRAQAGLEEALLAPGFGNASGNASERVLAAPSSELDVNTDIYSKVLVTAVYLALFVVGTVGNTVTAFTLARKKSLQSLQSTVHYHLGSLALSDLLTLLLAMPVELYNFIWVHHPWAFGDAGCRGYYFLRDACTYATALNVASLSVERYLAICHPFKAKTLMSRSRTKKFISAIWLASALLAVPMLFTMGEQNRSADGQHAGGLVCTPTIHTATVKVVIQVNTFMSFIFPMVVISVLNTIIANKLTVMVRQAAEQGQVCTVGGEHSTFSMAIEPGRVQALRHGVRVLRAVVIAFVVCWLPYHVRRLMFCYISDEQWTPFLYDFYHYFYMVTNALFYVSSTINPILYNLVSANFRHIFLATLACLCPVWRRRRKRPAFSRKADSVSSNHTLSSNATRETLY
Arr AP2 block – inhibitors of human beta-arrestin and AP2 interaction; FITC-arrestin peptide / GST-AP2 beads, flow cytometry; AP2 beta2 appendage carries R879A mutation; inhibition, % at 10 µM; hit rate 0.31% among 340,000; AID 504490;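 active = inhibition above a set limit, near 3 SD of compounds lacking own fluorescence, cut at about 54% in these data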;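 note: plate controls were DMSO wells for no effect and 5 µM unlabelled arrestin peptide for full effect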
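system = GST-tagged AP2 beta2-adaptin appendage (R879A) on 4 µm glutathione beads | reagent = FITC-labelled arrestin peptide probe, 50 nM final | schedule = compound with beads 12 min RT, then probe 1 h RT | signal = HyperCyt-sampled flow cytometry, FL1 channel, ex 488/em 535 nm | read-out = percent response from loss of bead-bound FITC fluorescence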
T cell HTS – T cell immune modulators affecting CD8 T cell-vesicle binding | 2C CD8+ T cell-vesicle binding, flow cytometry; stronger effect = lower value | response (vesicle binding), % at 7 µM | hit rate 0.068% among 330,000 | AID 2052;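 active = response, share of CD8 T cells binding vesicles, and their 90th percentile fluorescence all below set limits, cut at about 80% in these data, passing the limit was not always enough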;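 note: values below 100% mean blocked vesicle binding to the CD8+ T cells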
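material = purified 2C TCR transgenic mouse naive CD8+ T cells | controls = Unloaded micro-vesicles (low), QL9 vesicles with 0.7% DMSO (high) | detection = cytometric PE anti-B7-1 and Alexa647 anti-CD8 signals after 1% paraformaldehyde fixation | incubation = binding step 1.5 h, 37 °C, antibody labelling 20 min, ice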
V-ATPase pH – regulators of yeast V-ATPase proton transport; S. cerevisiae, pHLuorin cytosolic pH fluorescence; response, % at 10 µM; hit rate 0.37% among 350,000; AID 504577; in the data active = response mostly above about 7.3%, no sharp cut-off; inactive = mostly below about 5.4%; note: actives read high
MIN6 prolif-2 – MIN6 beta-cell replication induction, confirmed | AID 463095 | MIN6 beta-cell proliferation, ATPlite luminescence, 48 h; cells kept in 0.2% serum; scaled between 0.2% and 10% serum | shares compounds with MIN6 prolif-1 | proliferation increase, % at 50 µM | 920 tested, under 10 active;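 active = proliferation increase above 40% at any of the four tested concentrations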
* hit, by the source's call; i = inactive; / = no result given. Shown are actives, neighbours in structure and some others; about 0.89% of the full set was active somewhere.

SMILES	MIN6 prolif-1	XiGFP reactiv	NTR1 agonist	Arr AP2 block	T cell HTS	V-ATPase pH	MIN6 prolif-2
O=C(C[C@H]1CC[C@H](NC(=O)Nc2ccc(C(F)(F)F)cc2)[C@@H](CO)O1)NCc1ccccn1	/	0	/	/	/	/	/
C[C@H](CO)N1C[C@H](C)[C@H](CN(C)Cc2ccc(-c3ccccc3)cc2)Oc2ccc(NC(=O)Cn3cnnn3)cc2CC1=O	/	0	/	/	/	/	/
Cc1cc(C(=O)CSc2nnc(-c3ccccc3)n2-c2ccccc2)c(C)n1-c1ncn[nH]1	6.9*	/	10	2	886	2	-4
COc1ccccc1CCN1CCCC(CN(C)Cc2ccc(OCCO)cc2)C1 (centres undefined)	5.8*	0	0	12	328	2	-6
COc1ccc(CN(C)C[C@@H]2OCCCC[C@@H](C)Oc3ccc(NC(=O)NC4CCCCC4)cc3C(=O)N([C@@H](C)CO)C[C@H]2C)cc1	/	0	/	/	/	/	/
CCCCCCn1nc(C(=O)N(CCOC)c2c(N)n(CCCC)c(=O)[nH]c2=O)c2ccccc2c1=O	-2	0	1	-5	322	-5	/
Cc1cccc(-n2ncc3c(=O)[nH]c(SCC(=O)N4CC(=O)Nc5ccccc54)nc32)c1	11*	1	-1	24	223	1	0
CC(=O)N(Cc1cc(=O)[nH]c2ccccc12)c1ccccc1C	-1	0	-1	39	717	-4	/
CCc1c(C)c(C#N)c2nc3ccccc3n2c1N(C)C	6.0*	/	0	17	183	8	-2
CCNC(=O)COC(=O)c1ccc(S(=O)(=O)N2CCCCCC2)cc1	5.4*	/	2	-7	308	-1	0
N#C/C(=C/c1cn(-c2ccccc2)nc1-c1cccc(S(=O)(=O)N2CCCC2)c1)C(=O)NCc1ccco1	-3	0	11	1	181	3	/
CO[C@H]1CN(C)C(=O)c2ccc(NC(=O)c3nc4ccccc4s3)cc2OC[C@H](C)N(Cc2cncnc2)C[C@H]1C	/	0	/	/	/	/	/
CC(C)C[C@H](NC(=O)NCc1ccc(Cl)cc1)C(=O)O	10*	/	0	6	369	6	-2
CC(=O)Nc1cccc2c1O[C@@H](CN(C)S(C)(=O)=O)[C@@H](C)CN(C)C2=O	/	0	/	/	/	/	/
CCOC(=O)/C(C(=O)Nc1ccccc1Br)=C1/NC(C)(C)Cc2ccccc21	0.0*	0	0	19	100	2	-6
CNC(=O)CC1C(=O)N(c2ccc(Cl)cc2)C(=S)N1NC(=O)c1cccc(F)c1 (centres undefined)	9.8*	0	0	2	221	-2	-6
COC(=O)c1cc(OC)c(OC)cc1NC(=O)C(C)Sc1ccc(C)cc1 (centres undefined)	1	/	0	22	323	-7	/
O=C(COC(=O)Cn1cnc2ccccc21)Nc1cccc([N+](=O)[O-])c1	-3	0	-1	19	542	-2	/
C[C@@H]1CCCCO[C@H](CN(C)S(=O)(=O)c2ccccc2)[C@H](C)CN([C@@H](C)CO)C(=O)c2cc(NC(=O)Nc3ccc(C(F)(F)F)cc3)ccc2O1	/	0	/	/	/	/	/
CCOc1ccccc1/C=C/c1onc(C)c1S(=O)(=O)N1CCC(C(=O)N(CC)CC)CC1	4.8*	0	2	-12	339	-3	-6
c1ccc2c(c1)OCC(CNCC1COc3ccccc3O1)O2 (centres undefined)	-1	0	-1	0	193	-1	/
CC(=O)c1cccc(NC(=O)CCC(=O)c2ccc(F)cc2)c1	-1	0	2	7	/	1	/
O=C(N/N=C/c1cc2c(cc1Cl)OCO2)c1cccc(Br)c1	11*	0	6	23	0	-1	-2
CN(C)/C=N/c1c(C#N)cnn1-c1ncnc2sc(-c3ccccc3)cc12	12*	/	10	4	168	-1	-6
Cn1c(=O)c2c(nc(OCc3ccccc3)n2C)n(C)c1=O	16*	0	2	3	235	2	5
SMILES	MIN6 prolif-1	XiGFP reactiv	NTR1 agonist	Arr AP2 block	T cell HTS	V-ATPase pH	MIN6 prolif-2
CCC(=O)OCCNc1cc(SCCC(=O)OC)c2nonc2c1[N+](=O)[O-]	-3	0	5	32	199	2	/
CCCC(=O)Nc1ccc2c(c1)OC[C@@H](C)N(C(=O)c1ccccc1F)C[C@H](C)[C@H](OC)CN(C)C2=O	/	0	/	/	/	/	/
S=c1[nH]nc(CN2CCCCC2)n1Cc1ccccc1	8.0*	0	0	-27	183	0	2
CCC(C(=O)Nc1cc(C)nn1-c1nc(C)cc(C)n1)c1ccccc1 (centres undefined)	6.1*	/	10	5	198	-1	-6
COC(=O)c1ccc(OC(=O)c2cccnc2SC)cc1	-1	0	0	-3	680	-1	/
O=C(NCC(=O)N1CCCC(C(F)(F)F)C1)c1ccco1 (centres undefined)	12*	0	1	33	352	3	1
c1ccc2c(c1)nc(Nc1ccc(N3CCCCC3)cc1)c1nncn12	-3	1	17	20	152	3	/
Cc1cc(C(=O)Nc2cccc3c2O[C@@H](CN(C)CC2CC2)[C@@H](C)CN([C@H](C)CO)C3=O)n(C)n1	/	0	/	/	/	/	/
CC(C)c1c(C(=O)N/N=C/C=C/c2ccccc2)nnn1-c1nonc1N	12*	0	3	7	310	-1	-6
CCCc1cc(=O)[nH]c(SCC(=O)c2ccc3c(c2)OCCO3)n1	0.0*	0	2	-2	324	-1	-6
C[C@@H]1CCCCO[C@H](CN(C)C(=O)C2CCCCC2)[C@H](C)CN([C@@H](C)CO)C(=O)c2cc(NC(=O)CCCN(C)C)ccc2O1	/	-1	/	/	/	/	/
CN(CC(=O)Nc1ccc(F)cc1)C(=O)CN1C(=O)NC2(CCCCC2)C1=O	-3	0	1	-5	175	4	/
CCc1nnc(NC(=O)OCc2ccccc2)s1	6.0*	/	0	-10	586	-3	-2
O=C(Cn1cnc2ccccc21)Nc1cccc([N+](=O)[O-])c1	8.2*	0	4	-4	477	0	-3
CCN(CCn1cccn1)Cc1nc(-c2ccc(OC)cc2)no1	7.2*	0	3	10	106	1	-2

From PubChem BioAssay
